Measured values as given in ChEMBL document CHEMBL3877271, “Antagonizing STAT3 activation with benzo[b]thiophene 1, 1-dioxide based small molecules” (Eur J Med Chem, 2017).
pIC50: −log10 of the molar value. Activity calls are given as the source filed them. No cut-off for these calls is given here.

How the values were obtained:
MDA-MB-231 [1] = test: Induction of apoptosis in human MDA-MB-231 cells assessed as necrotic cells at 1 uM after 24 hrs by Annexin-V FITC/propidium iodide staining based flow cytometry (reference value: 4.1%); assay type: functional
MDA-MB-231 [2] = test: Induction of apoptosis in human MDA-MB-231 cells assessed as live cells at 7 uM after 24 hrs by Annexin-V FITC/propidium iodide staining based flow cytometry (reference value: 90.3%); assay type: functional
MDA-MB-231 [3] = test: Induction of ROS generation in human MDA-MB-231 cells at 3 uM after 24 hrs by DCFH-DA staining based flow cytometry relative to control; assay type: functional
How it was run: (§1)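 3 × 10⁵ cells/well in 6-well plates treated 24 h (0, 1, 3, 5 µM). Medium replaced with serum-free medium holding DCFH-DA at 10 µM final, 20 min at 37 °C. Cells washed twice, trypsinised, resuspended in warm PBS and read by flow cytometry.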

MDA-MB-231 [4] = test: Induction of apoptosis in human MDA-MB-231 cells assessed as late apoptotic cells at 5 uM after 24 hrs by Annexin-V FITC/propidium iodide staining based flow cytometry (reference value: 1.8%); assay type: functional
MDA-MB-231 [5] = test: Induction of apoptosis in human MDA-MB-231 cells assessed as increase in cleaved caspase-3 expression at 1 to 5 uM after 24 hrs by Western blot method; assay type: functional, cell-based
How it was run: (§2)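 MDA-MB-231 cells treated 24 h, trypsinised and lysed in RIPA buffer (50 mM Tris-HCl pH 7.4, 150 mM NaCl, 0.25% deoxycholate, 1% NP-40, 1 mM EDTA, protease inhibitors). Equal total protein from whole-cell lysates immunoblotted; Stattic 5 µM used as comparator.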

Mus musculus [6] = test: In vivo inhibition of STAT3 phosphorylation in ICR mouse tumor implanted with mouse 4T1 cells at 10 mg/kg, ip daily for 11 days measured on day 12 by Western blot method; assay type: functional, organism-based
How it was run: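 Male ICR mice, 5 weeks old, inoculated with 2 × 10⁶ 4T1 cells at the right armpit. At 24 h, randomised into groups of 6 and dosed i.p.; vehicle PBS/DMSO (8:2) daily for 11 days. Killed day 12; tumours weighed; TI% = (1 − mean treated/mean control weight) × 100. Tumour p-STAT3 and STAT3 assessed by western blot.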

MDA-MB-231 [7] = test: Inhibition of colony formation in human MDA-MB-231 cells up to 6 uM incubated for 24 hrs measured after 14 days by crystal violet staining based assay; assay type: functional, cell-based
How it was run: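 Cells plated at 800-1000 per well in 6-well plates. Treated next day with vehicle or 0.5-6 µM for 24 h, then grown 10-14 d until colonies appeared. Stained with crystal violet for 4 h; colonies scored manually.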

[8] = biological target: Signal transducer and activator of transcription 3 (Homo sapiens) (UniProt P40763); test: Inhibition of STAT3 in human MDA-MB-231 cells assessed as downregulation of Bcl2 expression at 1 to 5 uM after 24 hrs by Western blot method; assay type: cell-based; how it was run: as §2
MDA-MB-231 [9] = test: Induction of apoptosis in human MDA-MB-231 cells assessed as necrotic cells at 5 uM after 24 hrs by Annexin-V FITC/propidium iodide staining based flow cytometry (reference value: 4.1%); assay type: functional
[10] = Antiproliferative activity against human MCF7 cells after 72 hrs by MTT assay; assay type: functional, cell-based; conditions: MCF7, 72 h
How it was run: (§3)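 Cells in RPMI-1640 with 10% FBS, penicillin/streptomycin, 37 °C, 5% CO₂; seeded 3000-5000 cells/well, left overnight (16 h), then medium replaced with fresh medium holding serial dilutions in triplicate for 72 h. MTT read-out; viability = absorbance of treated/solvent control × 100%. Stattic served as reference.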

[11] = Antiproliferative activity against human HCT116 cells after 72 hrs by MTT assay; assay type: functional, cell-based; conditions: HCT-116, 72 h; how it was run: as §3
MDA-MB-231 [12] = test: Induction of ROS generation in human MDA-MB-231 cells at 5 uM after 24 hrs by DCFH-DA staining based flow cytometry relative to control; assay type: functional; how it was run: as §1
MDA-MB-231 [13] = test: Induction of apoptosis in human MDA-MB-231 cells assessed as late apoptotic cells at 7 uM after 24 hrs by Annexin-V FITC/propidium iodide staining based flow cytometry (reference value: 1.8%); assay type: functional
MDA-MB-231 [14] = test: Induction of apoptosis in human MDA-MB-231 cells assessed as late apoptotic cells at 3 uM after 24 hrs by Annexin-V FITC/propidium iodide staining based flow cytometry (reference value: 1.8%); assay type: functional
MDA-MB-231 [15] = test: Induction of ROS generation in human MDA-MB-231 cells at 1 uM after 24 hrs by DCFH-DA staining based flow cytometry relative to control; assay type: functional; how it was run: as §1
MDA-MB-231 [16] = test: Induction of apoptosis in human MDA-MB-231 cells assessed as necrotic cells at 3 uM after 24 hrs by Annexin-V FITC/propidium iodide staining based flow cytometry (reference value: 4.1%); assay type: functional
MDA-MB-231 [17] = test: Induction of apoptosis in human MDA-MB-231 cells assessed as live cells at 3 uM after 24 hrs by Annexin-V FITC/propidium iodide staining based flow cytometry (reference value: 90.3%); assay type: functional
[18] = biological target: Signal transducer and activator of transcription 3 (Homo sapiens) (UniProt P40763); test: Inhibition of IL-6-stimulated STAT3 phosphorylation in human MDA-MB-231 cells preincubated for 12 hrs followed by IL-6 addition measured after 30 mins by Western blot method; assay type: cell-based
How it was run: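 Cells adhered overnight in 6-well plates, then serum-starved. Left untreated or given 1-5 µM for 12 h, then stimulated with IL-6 (25 ng/mL). Harvested 30 min later for western blot of p-STAT3.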

[19] = Antiproliferative activity against human MDA-MB-231 cells after 72 hrs by MTT assay; assay type: functional, cell-based; conditions: MDA-MB-231, 72 h; how it was run: as §3
MCF7 = test: Potency index, ratio of stattic IC50 to compound IC50 for human MCF7 cells; assay type: functional
MDA-MB-231 [20] = test: Induction of apoptosis in human MDA-MB-231 cells assessed as early apoptotic cells at 3 uM after 24 hrs by Annexin-V FITC/propidium iodide staining based flow cytometry (reference value: 3.8%); assay type: functional
Mus musculus [21] = test: Toxicity in ICR mouse implanted with mouse 4T1 cells assessed as body weight loss at 10 mg/kg, ip daily for 11 days measured daily during compound dosing; assay type: organism-based; conditions: in vivo, 264 h
How it was run: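 4T1-bearing male ICR mice (5 weeks, 6/group), dosed i.p. with PBS/DMSO (8:2) vehicle control. Body weight recorded daily. BI% = (1 − mean treated/mean control body weight) × 100.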

MDA-MB-231 [22] = test: Induction of apoptosis in human MDA-MB-231 cells after 24 hrs by Annexin-V FITC/propidium iodide staining based flow cytometry; assay type: functional, cell-based
HCT-116 = test: Potency index, ratio of stattic IC50 to compound IC50 for human HCT116 cells; assay type: functional
MDA-MB-231 [23] = test: Induction of apoptosis in human MDA-MB-231 cells assessed as early apoptotic cells at 5 uM after 24 hrs by Annexin-V FITC/propidium iodide staining based flow cytometry (reference value: 3.8%); assay type: functional
MDA-MB-231 [24] = test: Induction of apoptosis in human MDA-MB-231 cells assessed as necrotic cells at 7 uM after 24 hrs by Annexin-V FITC/propidium iodide staining based flow cytometry (reference value: 4.1%); assay type: functional
MDA-MB-231 [25] = test: Induction of apoptosis in human MDA-MB-231 cells assessed as increase in cleaved PARP expression at 1 to 5 uM after 24 hrs by Western blot method; assay type: functional, cell-based; how it was run: as §2

Sequence of Signal transducer and activator of transcription 3 (Homo sapiens) (P40763 whole entry): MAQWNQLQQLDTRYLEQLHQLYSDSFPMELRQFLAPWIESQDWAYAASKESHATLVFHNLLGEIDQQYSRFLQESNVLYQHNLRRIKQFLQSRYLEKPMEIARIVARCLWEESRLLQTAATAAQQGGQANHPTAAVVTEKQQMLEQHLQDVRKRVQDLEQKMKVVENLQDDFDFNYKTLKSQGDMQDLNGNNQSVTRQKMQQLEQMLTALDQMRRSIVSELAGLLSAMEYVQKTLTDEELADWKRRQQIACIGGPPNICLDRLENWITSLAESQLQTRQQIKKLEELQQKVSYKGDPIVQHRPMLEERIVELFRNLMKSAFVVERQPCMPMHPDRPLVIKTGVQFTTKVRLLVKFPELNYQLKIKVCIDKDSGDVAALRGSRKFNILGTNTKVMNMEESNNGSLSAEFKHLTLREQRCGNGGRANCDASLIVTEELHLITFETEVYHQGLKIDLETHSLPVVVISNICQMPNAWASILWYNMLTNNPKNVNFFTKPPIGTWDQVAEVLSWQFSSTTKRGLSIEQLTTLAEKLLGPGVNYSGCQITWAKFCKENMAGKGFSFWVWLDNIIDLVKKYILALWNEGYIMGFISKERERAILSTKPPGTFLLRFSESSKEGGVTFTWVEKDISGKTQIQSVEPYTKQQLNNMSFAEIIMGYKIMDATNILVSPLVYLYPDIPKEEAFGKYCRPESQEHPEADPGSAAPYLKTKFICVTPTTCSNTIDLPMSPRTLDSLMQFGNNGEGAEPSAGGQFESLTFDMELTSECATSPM

Compound: O=S1(=O)C=Cc2cccc(Nc3cccc(C(F)(F)F)c3)c21
- Activity (MDA-MB-231 [1]): 6.2%
- Activity (MDA-MB-231 [2]): 72.2%
- fold change (FC) (MDA-MB-231 [3]): 1.74
- Activity (MDA-MB-231 [4]): 7.2%
- Activity (MDA-MB-231 [5]): Active
- inhibition (Mus musculus [6]): Active
- inhibition (MDA-MB-231 [7]): Active
- inhibition [8]: Active
- Activity (MDA-MB-231 [9]): 7.2%
- pIC50 [10]: 6.12
- pIC50 [11]: 6.48
- fold change (FC) (MDA-MB-231 [12]): 1.94
- Activity (MDA-MB-231 [13]): 8.7%
- Activity (MDA-MB-231 [14]): 4.1%
- fold change (FC) (MDA-MB-231 [15]): 1.37
- Activity (MDA-MB-231 [16]): 5.8%
- Activity (MDA-MB-231 [17]): 83.4%
- inhibition [18]: Dose-dependent effect
- pIC50 [19]: 6.17
- Ratio IC50 (MCF7): 1.5 - 12
- Activity (MDA-MB-231 [20]): 6.8%
- Activity (Mus musculus [21]): Non-Toxic
- Activity (MDA-MB-231 [22]): Dose-dependent effect
- Ratio IC50 (HCT-116): 1.5 - 12
- Activity (MDA-MB-231 [23]): 10.3%
- Activity (MDA-MB-231 [24]): 6.9%
- Activity (MDA-MB-231 [25]): Active
